According to ChEMBL document CHEMBL3272287, “Synthesis and biological activity of new 2-substituted analogs of fluphenazine” (1976):

Assays:
Assay type in all cases: functional
[1] = test system: Mus musculus; assay: Cataleptogenic potency in iv dosed albino mouse assessed as reversal of imposed position administered 4 doses at quarter log intervals measured 60 to 180 mins post dose
How it was run: (§1)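 Male albino mice (20–25 g), six per dose, given intravenous aqueous solutions (PEG 200 for one analog). Distilled water served as the negative control. About four doses were spaced at quarter-log intervals, chosen from a preliminary gross observation screen. At 60, 120 and 180 min, mice were placed with forepaws elevated 5 cm and each forepaw was scored, maximum 3. Three observers scored the mice. CD50 came from probit analysis, with doses as free base. Relative potency was calculated against fluphenazine as 1.0.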

[2] = test system: Mus musculus; assay: Cataleptogenic potency in iv dosed albino mouse assessed as reversal of imposed position administered 4 doses at quarter log intervals measured 60 to 180 mins post dose relative to fluphenazine; how it was run: as §1
[3] = test system: Rattus norvegicus; assay: Cataleptogenic potency in im dosed albino rat assessed as reversal of imposed position administered 4 doses at quarter log intervals measured 60 to 180 mins post dose
How it was run: (§2)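 Male albino rats (about 180 g average), groups of six, each given a single intramuscular injection into the gastrocnemius, about 0.1 ml/kg. Saline-injected controls. One observer scored forepaw-elevation catalepsy. CD50 was the dose giving 50% of the maximum catalepsy score (9 of 18 points), estimated by probit analysis. Doses were expressed as free base. Relative potency was calculated against fluphenazine as 1.0.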

[4] = test system: Rattus norvegicus; assay: Cataleptogenic potency in im dosed albino rat assessed as reversal of imposed position administered 4 doses at quarter log intervals measured 60 to 180 mins post dose relative to fluphenazine; how it was run: as §2

O=[N+]([O-])c1ccc2c(c1)N(CCCN1CCN(CCO)CC1)c1ccccc1S2
ED50 [1]: 2.2 µmol/kg | Ratio [2]: 0.92 | ED50 [3]: 0.17 µmol/kg | Ratio [4]: 3.2

N#CC(C#N)=Cc1ccc2c(c1)N(CCCN1CCN(CCO)CC1)c1ccccc1S2
ED50 [1]: 28 µmol/kg | Ratio [2]: 0.078

O=[N+]([O-])/C=C/c1ccc2c(c1)N(CCCN1CCN(CCO)CC1)c1ccccc1S2
ED50 [1]: > 57 µmol/kg | Ratio [2]: <0.011

N#Cc1ccc2c(c1)N(CCCN1CCN(CCO)CC1)c1ccccc1S2
ED50 [1]: 0.41 µmol/kg | Ratio [2]: 0.7 | ED50 [3]: 0.61 µmol/kg | Ratio [4]: 0.65

OCCN1CCN(CCCN2c3ccccc3Sc3ccc(C(F)(F)F)cc32)CC1 [FLUPHENAZINE]
ED50 [1]: 0.29 µmol/kg | ED50 [3]: 0.39 µmol/kg
